Measured values from ChEMBL document CHEMBL1157621, “Synthesis, biological activity, and molecular modeling studies of 1H-1,2,3-triazole derivatives of carbohydrates as alpha-glucosidases inhibitors” (J Med Chem, 2010).
The source made the active and inactive calls.

Legend:
[1] = target: Alpha-glucosidase MAL12 (Saccharomyces cerevisiae S288c) (UniProt P53341); test: Inhibition of yeast alpha-glucosidase MAL12 assessed as inhibition of p-nitrophenol release at 500 uM by spectrophotometry relative to control
How it was run: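 Baker's yeast maltase, with p-nitrophenyl-α-D-glucopyranoside as substrate. Released p-nitrophenol was read at 405 nm. Compounds were screened at a fixed 500 μM, and activity was expressed as percent inhibition relative to a no-inhibitor control assay. Acarbose served as comparator.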

Alpha-glucosidase MAL12 = Alpha-glucosidase MAL12 (Saccharomyces cerevisiae S288c, UniProt P53341); test: Inhibition of yeast alpha-glucosidase MAL12 assessed as inhibition of p-nitrophenol release by spectrophotometry
How it was run: (§1)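 Yeast maltase activity was followed by p-nitrophenol release from p-nitrophenyl-α-D-glucopyranoside at 405 nm. IC50 was defined as the concentration giving 50% inhibition under assay conditions. Acarbose was tested in the same assay, and the ratio was taken as acarbose IC50 over compound IC50.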

Rattus norvegicus [2] = test: Hypoglycemic activity in maltose-fed Wistar rat assessed as reduction in postprandial blood glucose level at 50 mg/kg, po administered 5 mins before maltose challenge measured after 30 mins of maltose infusion
Rattus norvegicus [3] = test: Hypoglycemic activity in maltose-fed Wistar rat assessed as reduction in postprandial blood glucose level at 50 mg/kg, po administered 5 mins before maltose challenge measured after 60 mins of maltose infusion
[4] = target: Alpha-glucosidase MAL12 (Saccharomyces cerevisiae S288c) (UniProt P53341); test: Ratio of acarbose IC50 to compound IC50 for yeast alpha-glucosidase MAL12; how it was run: as §1

Chain of Alpha-glucosidase MAL12 (Saccharomyces cerevisiae S288c) (P53341 whole entry): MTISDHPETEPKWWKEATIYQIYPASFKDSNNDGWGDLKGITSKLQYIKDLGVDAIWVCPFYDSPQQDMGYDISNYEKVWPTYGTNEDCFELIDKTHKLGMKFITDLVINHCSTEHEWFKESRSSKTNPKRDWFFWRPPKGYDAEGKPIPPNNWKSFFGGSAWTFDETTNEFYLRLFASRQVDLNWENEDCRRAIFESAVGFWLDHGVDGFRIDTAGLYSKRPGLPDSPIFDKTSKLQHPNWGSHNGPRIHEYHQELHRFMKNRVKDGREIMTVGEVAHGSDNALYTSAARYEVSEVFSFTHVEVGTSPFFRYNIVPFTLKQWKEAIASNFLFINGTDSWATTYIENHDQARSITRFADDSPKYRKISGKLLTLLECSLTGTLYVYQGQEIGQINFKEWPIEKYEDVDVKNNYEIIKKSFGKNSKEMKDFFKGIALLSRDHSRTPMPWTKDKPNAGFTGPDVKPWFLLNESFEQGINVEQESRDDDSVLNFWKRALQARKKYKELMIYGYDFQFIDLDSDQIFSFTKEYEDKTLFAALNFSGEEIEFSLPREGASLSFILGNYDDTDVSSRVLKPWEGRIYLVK
Chain of Alpha-glucosidase MAL12 (P53341 whole entry): as above

Structure (SMILES) | inhibition [1] [%] | IC50 (Alpha-glucosidase MAL12) [µM] | Ratio IC50 [4] | Activity (Rattus norvegicus [2]) | Activity (Rattus norvegicus [3])
CC1(C)O[C@H]2[C@@H](O1)[C@@H](Cn1cc(-c3ccccc3)nn1)O[C@@H]1OC(C)(C)O[C@@H]12 | 99.4 | – | – | – | –
CC1(C)O[C@H]2O[C@H](Cn3cc(-c4ccccc4)nn3)[C@H](O)[C@H]2O1 | 87.9 | – | – | – | –
CC1(C)O[C@H]2O[C@H]([C@H]3COC(C)(C)O3)[C@@H](n3cc(-c4ccccc4)nn3)[C@H]2O1 | 73.1 | – | – | – | –
CO[C@@H]1O[C@H](Cn2cc(COC3CCCCO3)nn2)[C@H]2OC(C)(C)O[C@@H]12 (some centres not stated) | 79.5 | 24.7 | – | – | –
C[C@H]1O[C@H](O[C@H]2[C@H](O)[C@@H](O)[C@@H](O[C@H]3[C@H](O)[C@@H](O)C(O)O[C@@H]3CO)O[C@@H]2CO)[C@H](O)[C@@H](O)[C@@H]1N[C@H]1C=C(CO)[C@@H](O)[C@H](O)[C@H]1O (some centres not stated) | 48.1 | – | – | Active | Active
CC1(C)O[C@H]2O[C@H](Cn3cc(CO)nn3)[C@H](O)[C@H]2O1 | 68.8 | – | – | – | –
CC1(C)O[C@H]2O[C@H](Cn3cc(C4=CCCCC4)nn3)[C@H](O)[C@H]2O1 | 33.3 | – | – | – | –

More lines, main results first:

inhibition [1] [%] | IC50 (Alpha-glucosidase MAL12) [µM] | Ratio IC50 [4] | Structure (SMILES) | Activity (Rattus norvegicus [2]) | Activity (Rattus norvegicus [3])
41.1 | – | – | CCC(C)(O)c1cn(C[C@H]2O[C@@H](OC)[C@@H]3OC(C)(C)O[C@@H]32)nn1 (some centres not stated) | – | –
94.4 | 14.9 | – | CO[C@@H]1O[C@H](Cn2cc(-c3ccccc3)nn2)[C@H]2OC(C)(C)O[C@@H]12 | Active | Active
98.5 | 5.2 | 20 | CO[C@@H]1O[C@H](Cn2cc(C3(O)CCCCC3)nn2)[C@H]2OC(C)(C)O[C@@H]12 | – | –
46.5 | – | – | CO[C@@H]1O[C@H](Cn2cc(CO)nn2)[C@H]2OC(C)(C)O[C@@H]12 | – | –
60.2 | – | – | CO[C@@H]1O[C@H](Cn2cc(C(C)(C)O)nn2)[C@H]2OC(C)(C)O[C@@H]12 | – | –
98.1 | 3.8 | 25 | CO[C@@H]1O[C@H](Cn2cc(C3=CCCCC3)nn2)[C@H]2OC(C)(C)O[C@@H]12 | – | –
44.9 | – | – | CCCc1cn(C[C@H]2O[C@@H](OC)[C@@H]3OC(C)(C)O[C@@H]32)nn1 | – | –
99.5 | – | – | CO[C@@H]1O[C@H](Cn2cc(CCCCl)nn2)[C@H]2OC(C)(C)O[C@@H]12 | – | –
98.4 | 5.7 | 20 | CO[C@@H]1O[C@H](Cn2cc(COc3ccccc3)nn2)[C@H]2OC(C)(C)O[C@@H]12 | Active | Active
98 | 15.1 | – | CCOC(=O)c1cn(C[C@H]2O[C@@H](OC)[C@@H]3OC(C)(C)O[C@@H]32)nn1 | – | –
